Assay results published in ChEMBL document CHEMBL1212938, “Inhibition of mycobacterial replication by pyrimidines possessing various C-5 functionalities and related 2'-deoxynucleoside analogues using in vitro and in vivo models” (J Med Chem, 2010).
Converted amounts (≈) assume the structure as drawn. The source made the active and inactive calls. No cut-off for these calls is given here.

Assays:
[1] = test system: Mycobacterium tuberculosis; assay: Antitubercular activity against Mycobacterium tuberculosis H37Ra at 1 ug/ml after 6 days by microplate alamar blue assay; format: functional; details: 144 h
Method in brief: (§1)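 MABA run in 7H9GC medium, with drug diluted from DMSO stocks made at 100× the highest final concentration. Final levels were 100, 50, 10, 5, 2.5 and 1 μg/mL in triplicate, and the experiment was done three times. Inoculum was 2.5 × 10⁵ CFU/mL final. Alamar Blue plus Tween-80 was added once bacteria-only control wells turned pink, from day 6 on, and plates were read visually and by fluorescence after 24 h. Visual MIC is the lowest concentration preventing the blue-to-pink change. Mean percent inhibition was taken relative to bacteria-only and medium-only wells.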

[2] = test system: Mycobacterium tuberculosis; assay: Antitubercular activity against Mycobacterium tuberculosis H37Ra after 6 days by microplate alamar blue assay; format: functional; details: 144 h; method in brief: as §1
[3] = test system: Mycobacterium tuberculosis; assay: Antitubercular activity against Mycobacterium tuberculosis H37Ra at 10 ug/ml after 6 days by microplate alamar blue assay; format: functional; details: 144 h; method in brief: as §1
[4] = Cytotoxicity against human HuH7 cells assessed as cell viability after 2 days by XTT assay; format: cell-based, Huh-7; details: HuH7 cells
Method in brief: (§2)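 Huh-7 cells seeded at 1 × 10⁵ cells/well and left to attach 6-8 h. Medium then replaced with compound at 200, 100, 50, 10 or 1 μg/mL, with a DMSO control, and incubated 2 days at 37 °C. Viability by XTT, absorbance read at 450-500 nm.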

[5] = Cytotoxicity against human HuH7 cells assessed as cell viability at 200 ug/ml after 2 days by XTT assay; format: cell-based; details: huh-7, 48 h; method in brief: as §2
[6] = test system: Mycobacterium tuberculosis; assay: Antitubercular activity against Mycobacterium tuberculosis H37Ra at 50 ug/ml after 6 days by microplate alamar blue assay; format: functional; details: 144 h; method in brief: as §1
Salmonella typhimurium = assay: Antibacterial activity against Salmonella Typhimurium at 100 ug/ml after 16 to 20 hrs by broth microdilution method; format: functional, organism-based; details: Salmonella enterica subsp. enterica serovar Typhimurium
[7] = test system: Mycobacterium tuberculosis; assay: Antitubercular activity against Mycobacterium tuberculosis H37Ra at 5 ug/ml after 6 days by microplate alamar blue assay; format: functional; details: 144 h; method in brief: as §1
[8] = test system: Mycobacterium tuberculosis; assay: Antitubercular activity against Mycobacterium tuberculosis H37Ra at 100 ug/ml after 6 days by microplate alamar blue assay; format: functional; details: 144 h; method in brief: as §1
Streptococcus pneumoniae = assay: Antibacterial activity against Streptococcus pneumoniae at 100 ug/ml after 16 to 20 hrs by broth microdilution method; format: functional, organism-based
Escherichia coli = assay: Antibacterial activity against Escherichia coli at 100 ug/ml after 16 to 20 hrs by broth microdilution method; format: functional, organism-based
Streptococcus pyogenes = assay: Antibacterial activity against Streptococcus pyogenes at 100 ug/ml after 16 to 20 hrs by broth microdilution method; format: functional, organism-based
Proteus vulgaris = assay: Antibacterial activity against Proteus vulgaris at 100 ug/ml after 16 to 20 hrs by broth microdilution method; format: functional, organism-based
Pseudomonas aeruginosa = assay: Antibacterial activity against Pseudomonas aeruginosa at 100 ug/ml after 16 to 20 hrs by broth microdilution method; format: functional, organism-based
Listeria monocytogenes = assay: Antibacterial activity against Listeria monocytogenes at 100 ug/ml after 16 to 20 hrs by broth microdilution method; format: functional, organism-based
[9] = Cytotoxicity against human HuH7 cells assessed as cell viability at > 200 ug/ml after 2 days by [3H]thymidine incorporation assay; format: cell-based; details: huh-7, 48 h
Enterococcus faecalis = assay: Antibacterial activity against Enterococcus faecalis at 100 ug/ml after 16 to 20 hrs by broth microdilution method; format: functional, organism-based
Staphylococcus aureus = assay: Antibacterial activity against Staphylococcus aureus at 100 ug/ml after 16 to 20 hrs by broth microdilution method; format: functional, organism-based
Bacillus subtilis = assay: Antibacterial activity against Bacillus subtilis at 100 ug/ml after 16 to 20 hrs by broth microdilution method; format: functional, organism-based
[10] = test system: Staphylococcus epidermidis; assay: Antibacterial activity against Staphylococcus epidermidis at 100 ug/ml after 16 to 20 hrs by broth microdilution method; format: functional, organism-based
[11] = test system: Mycobacterium tuberculosis; assay: Antitubercular activity against Mycobacterium tuberculosis H37Ra at 2.5 to 5 ug/ml after 6 days by microplate alamar blue assay; format: functional; method in brief: as §1
[12] = test system: Mycobacterium tuberculosis; assay: Antitubercular activity against Mycobacterium tuberculosis H37Ra infected in BALB/c mouse assessed as reduction of CFU counts in liver at 50 mg/kg, ip administered 5 days after infection for 25 days measured after 3 days last dose; format: functional, organism-based; parameters: dose 50 mg/kg
Method in brief: (§3)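 Female BALB/c mice, 5–6 weeks old, were infected iv via the tail vein with about 2.5 × 10⁵ CFU of H37Ra in PBS, 5 per group. From day 5, drug was given ip at 50 mg/kg, 5 days/week, for 25 treatment days, in 10% DMSO–saline or poly(ethylene glycol) methyl ether. Controls received diluent only. Three days after the last dose, lung, liver and spleen homogenates were plated on 7H11 agar at 37 °C for up to 4 weeks. Colony counts were done blinded.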

[13] = test system: Mycobacterium tuberculosis; assay: Antitubercular activity against Mycobacterium tuberculosis H37Ra infected in BALB/c mouse assessed as reduction of CFU counts in lungs at 50 mg/kg, ip administered 5 days after infection for 25 days measured after 3 days last dose; format: functional, organism-based; parameters: dose 50 mg/kg; method in brief: as §3
[14] = test system: Mycobacterium tuberculosis; assay: Antitubercular activity against Mycobacterium tuberculosis H37Ra infected in BALB/c mouse assessed as reduction of CFU counts in spleen at 50 mg/kg, ip administered 5 days after infection for 25 days measured after 3 days last dose; format: functional, organism-based; parameters: dose 50 mg/kg; method in brief: as §3
Mus musculus = assay: Toxicity in Mycobacterium tuberculosis H37Ra infected in BALB/c mouse assessed as adverse effect at 50 mg/kg, ip administered 5 days after infection for 25 days; format: organism-based; parameters: dose 50 mg/kg, route intraperitoneal; details: in vivo
Method in brief: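 BALB/c mice infected with H37Ra were given 50 mg/kg ip in 10% DMSO–saline from day 5 post-infection, 5 days/week, over 25 treatment days. They were monitored for weight loss and behavioural changes and examined by gross necropsy after euthanasia.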

SMILES	inhibition at 1 µg/mL [1]	MIC50 [2]	inhibition at 10 µg/mL [3]	CC50 at 48 h [4]	Activity [5]	inhibition at 50 µg/mL [6]	Activity (Salmonella typhimurium)	inhibition at 5 µg/mL [7]	inhibition at 100 µg/mL [8]	Activity (Streptococcus pneumoniae)	Activity (Escherichia coli)	Activity (Streptococcus pyogenes)	Activity (Proteus vulgaris)	Activity (Pseudomonas aeruginosa)	Activity (Listeria monocytogenes)	Activity [9]	Activity (Enterococcus faecalis)	Activity (Staphylococcus aureus)	Activity (Bacillus subtilis)	Activity [10]	also measured
CO[C@H]1/C=C/O[C@@]2(C)Oc3c(C)c(O)c4c(O)c(c(/C=N/N5CCN(C)CC5)c(O)c4c3C2=O)NC(=O)/C(C)=C\C=C\[C@H](C)[C@H](O)[C@@H](C)[C@@H](O)[C@@H](C)[C@H](OC(C)=O)[C@@H]1C [RIFAMPIN]	100%	< 1 µg/mL																			
NNC(=O)c1ccncc1 [ISONIAZID]	100%	< 1 µg/mL																			
CCCc1ccc(C#Cc2c[nH]c(=O)[nH]c2=O)cc1		< 10 µg/mL	55%	> 100 µg/mL	Non-toxic	55%	inactive	0%	90%	inactive	inactive	inactive	inactive	inactive	inactive	Non-toxic	inactive	inactive	inactive	inactive	
C(C#Cc1ccccn1)#Cc1ccccn1	80%	< 1 µg/mL	100%		Non-toxic	100%	inactive		100%	inactive	inactive	inactive	inactive	inactive	inactive	Non-toxic	inactive	inactive	inactive	inactive	
O=c1[nH]cc(C#Cc2ccccc2)c(=O)[nH]1		> 10 µg/mL	40%	> 100 µg/mL	Non-toxic	90%	inactive		90%	inactive	inactive	inactive	inactive	inactive	inactive	Non-toxic	inactive	inactive	inactive	inactive	
CCCCCc1ccc(C#Cc2c[nH]c(=O)[nH]c2=O)cc1		10 µg/mL (≈ 35.4 µM)	50%	> 100 µg/mL	Non-toxic	50%	inactive	0%	90%	inactive	inactive	inactive	inactive	inactive	inactive	Non-toxic	inactive	inactive	inactive	inactive	
O=c1[nH]c(=O)n([C@H]2C[C@H](O)[C@@H](CO)O2)cc1C#Cc1ccccn1		2.5 µg/mL (≈ 7.59 µM)	68%		Non-toxic	78%	inactive		90%	inactive	inactive	inactive	inactive	inactive	inactive	Non-toxic	inactive	inactive	inactive	inactive	inhibition (INH) [11]: 50%
CCCc1cc2c[nH]c(=O)nc2o1		100 µg/mL (≈ 561 µM)	0%				inactive		50%	inactive	inactive	inactive	inactive	inactive	inactive		inactive	inactive	inactive	inactive	
O=c1[nH]cc(C#Cc2ccccn2)c(=O)[nH]1		5 µg/mL (≈ 23.5 µM)	60%	> 100 µg/mL	Non-toxic	70%	inactive	50%	90%	inactive	inactive	inactive	inactive	inactive	inactive	Non-toxic	inactive	inactive	inactive	inactive	Activity [12]: Active; Activity [13]: Active; Activity [14]: Active; Activity (Mus musculus): Non-toxic
N[C@@H]1CONC1=O [CYCLOSERINE]		5 µg/mL (≈ 49 µM)	67%					50%													Activity [12]: Active; Activity [13]: Active; Activity [14]: Active
